The values that follow come from ChEMBL document CHEMBL6177924, “Synthesis and antifungal evaluation of new azole derivatives containing 1,2,3-triazole” (RSC Med Chem, 2025).

Activity calls are given as the source filed them. The rule behind the calls is not given here.

In test [1] the test system is Candida albicans. The experiment in a line: Antibiofilm activity in Candida albicans SC5314 assessed as appearance of fungal cells in pseudomycelial shape with few mycelia measured after 24 hrs by inverted microscopic analysis. Type of test: functional, organism-based. As to conditions: dose 0.27-1.06 µg/ml. In a few lines:
(§1)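 Log-phase C. albicans in RPMI1640+10% FBS at 1×10^5 CFU/mL allowed to adhere in 24-well plates for 90 min at 30 °C; unattached medium removed. 1 mL medium with drug (0.27, 0.53, 1.06 µg/mL) or without drug added; 24 h at 30 °C. Biofilm stained with crystal violet 30 min, washed 3× with PBS, viewed by inverted microscope.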

Test [2] deals with Candida albicans. The experiment in a line: Antifungal activity against Candida albicans SC5314 assessed as inhibition of fungal growth measured after 36 hrs by time-killing curve analysis. The test is classed as functional, organism-based. In a few lines: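 Log-phase C. albicans at 1×10^5 CFU/mL in SDB, 10 mL cultures with drug (0.27, 0.53, 1.06 µg/mL), fluconazole or no drug. Shaken at 150 r/min, 30 °C. Samples taken at 0, 4, 8, 12, 24, 36 and 48 h for absorbance at 630 nm, triplicate wells. Absorbance plotted against time.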

The test system of test [3] is Candida albicans. The experiment in a line: Antifungal activity against Candida albicans assessed as inhibition of yeast state o mycelium state transformation at 0.27 to 1.06 microg/ml measured after 4 to 8 hrs by inverted microscopic analysis. The test is classed as functional, organism-based. As to conditions: dose 0.27-1.06 µg/ml, time 4-8 hrs. An outline of the steps:
(§2)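 Hyphae were induced in SD+10% FBS or in Spider medium. Log-phase cells at 1×10^5 CFU/mL final, 1 mL per well in 24-well plates, 3 wells per group. Drug at 0.27, 0.53 or 1.06 µg/mL, fluconazole, or no-drug control. Incubated at 30 °C; hyphal formation observed and photographed by inverted microscope at 4 h and 8 h.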

Test [4] has as its system Candida albicans. The experiment in a line: Induction of morphological changes in Candida albicans assessed as normal cell wall appearance at 0.53 microg/ml incubated for 16 to 24 hrs by transmission electron microscopic analysis. Type of test: functional, organism-based. As to conditions: dose 0.53 µg/ml, time 16-24 hrs. In a few lines:
(§3)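 C. albicans at 5×10^5 CFU/mL in SDB shaken with drug (0.27, 0.53, 1.06 µg/mL), fluconazole or no drug at 30 °C, 150 r/min, for 16-24 h. Pellets washed with PBS and fixed in cold 3% paraformaldehyde/2.5% glutaraldehyde at 4 °C, then 1% OsO4. Dehydrated in acetone and embedded in Epon-812. 60-90 nm sections stained with uranyl acetate and lead citrate, imaged by TEM.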

The subject of test [5] is Candida albicans. The experiment in a line: Induction of morphological changes in Candida albicans assessed as effect on cytoplasmic structure at 0.53 to 1.06 microg/ml incubated for 16 to 24 hrs by transmission electron microscopic analysis. Type of test: functional, organism-based. As to conditions: dose 0.53-1.06 µg/ml, time 16-24 hrs. In a few lines: as §3
The subject of test [6] is Candida albicans. The test can be described thus: Antifungal activity against Candida albicans assessed as inhibition of mycelia formation at 0.53 microg/ml measured after 4 to 8 hrs by inverted microscopic analysis. The following applies: dose 0.53 µg/ml, time 4-8 hrs. The test is classed as functional, organism-based. An outline of the steps: as §2
Test [7] has as its system Candida albicans. The test can be described thus: Antifungal activity against Candida albicans assessed as increase in yeast fungal cells at 0.27 to 1.06 microg/ml measured after 4 to 8 hrs by inverted microscopic analysis. Type of test: functional, organism-based. The following applies: dose 0.27-1.06 µg/ml, time 4-8 hrs. An outline of the steps:
as §2

For test [8], the system named is Candida albicans. The test can be described thus: Induction of morphological changes in Candida albicans assessed as loose distribution of cytoplasm at 0.53 microg/ml incubated for 16 to 24 hrs by transmission electron microscopic analysis. The following applies: dose 0.53 µg/ml, time 16-24 hrs. The test is classed as functional, organism-based. An outline of the steps: as §3

Test [9] deals with Candida albicans. The test can be described thus: Antibiofilm activity in Candida albicans SC5314 assessed as appearance of pseudomycelial form of fungal cells at 0.27 microg/ml measured after 24 hrs by inverted microscopic analysis. Type of test: functional, organism-based. The following applies: dose 0.27 µg/ml. In a few lines: as §1
The test system of test [10] is Candida albicans. The test can be described thus: Antifungal activity against Candida albicans assessed as increase in pseudomycelial fungal cells with reduction in mycelial formation at 0.27 to 1.06 microg/ml measured after 8 hrs by inverted microscopic analysis. The test is classed as functional, organism-based. As to conditions: dose 0.27-1.06 µg/ml. In a few lines:
as §2

Another test concerns Cell membrane. The test can be described thus: Induction of cell membrane permeability in Candida albicans assessed as increase in fluorescence intensity by multifunctional enzymatic assay. Type of test: subcellular.

With `O=C(Cn1cc(COC(Cn2ccnc2)c2ccc(Cl)cc2Cl)nn1)c1ccc2ccccc2c1` (stereo unspecified), the Activity entry in the test with Candida albicans [1] was “Dose-dependent-effect”; with Candida albicans [2] it was “Dose-dependent-effect”; with Candida albicans [3], “Active; Better Than That Of Fluconazole Group”; in the test with Candida albicans [6], “Active; Better Than That Of Fluconazole Group”; in the test with Cell membrane, “Dose-dependent-effect; Better Than That Of Fluconazole Group”. The outcome in the test on Candida albicans [4], in the test on Candida albicans [5], in the test with Candida albicans [7], in the test with Candida albicans [8], in the test with Candida albicans [9] and with Candida albicans [10] was Active.
